Ends that are not written are not given here. * marks the point of attachment. Biotin = O=C1N[C@H]2[C@H](CS[C@H]2CCCCC(=O)*)N1

We go through four substances from publication PMC2156157 (The Journal of Cell Biology, 1999).

Assay [1] has as its system c-Yes. In kind it is cell-based, human. Conditions: 16HBE14o− on transwell filters, mouse anti–c-Yes (1:100), XZ confocal. The method, boiled down:
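16HBE14o− clones stably expressing GFP-YAP65 chimeras were selected with G418 and screened by fluorescence and anti-GFP blot. Cells were grown to confluence on transwell filters and fixed in 4% paraformaldehyde. After blocking (milk/BSA/0.1% Triton X-100, 3 h), they were stained with mouse anti-c-Yes (1:100) and fluorescent secondary antiserum, then scanned in XZ by confocal microscopy. At least two independent clones per line were analysed.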

Assay [2] concerns GST-EBP50. Description: GST-EBP50 affinity resin binding of radiolabeled proteins. The arrangement: species or system human. The note with it: in vitro, conclusion from competition and resin binding. In short, it runs like this:
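GST-EBP50 (10 µg) on glutathione agarose was preincubated for 2 h with or without biotinylated C-terminal peptides. Peptides were given at 400 nM, or at increasing concentrations of YAP65 wild-type peptide. Incubation lasted 3 h at 4°C, followed by high-salt (1 M NaCl) and detergent washes. Bound and unbound fractions read by SDS-PAGE and phosphorimaging.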

For assay [3], the system named is GST-PDZ2 (PDZ2 of EBP50). Briefly: GST-PDZ2 affinity resin binding of radiolabeled protein. The arrangement: species or system human. In short, it runs like this: (§1)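 GST or GST-EBP50, PDZ1 or PDZ2 fusion (10 µg) was immobilised on glutathione agarose. Binding ran in binding buffer + 0.1% Triton X-100 for 3 h at 4°C. Resin washed three times in TEE/1 M NaCl/1% Triton, then three times in binding buffer/1% Triton. Eluate acetone-precipitated; SDS-PAGE and phosphorimaging; ≥3 repeats.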

Assay [4] has as its system GST-PDZ1 (PDZ1 of EBP50). Description: GST-PDZ1 affinity resin binding of radiolabeled protein. Conditions: 10 μg; radiolabeled full-length YAP65; 1 M NaCl washes. The arrangement: species or system human. The method, boiled down:
as §1

Assay [5] relates to GST. Briefly: GST control resin binding of radiolabeled protein. Conditions: 10 μg; radiolabeled full-length YAP65; 1 M NaCl washes. The method, boiled down:
as §1

In assay [6] the test system is GST-EBP50. Description: GST-EBP50 pull-down from 16HBE14o− lysate, Western blot. The note with it: 10 μg GST-EBP50, 16HBE14o− lysate. In kind it is binding, human. The method, boiled down: (§2)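 Human bronchial epithelial 16HBE14o− cells lysed in RIPA with 250 µM orthovanadate and protease inhibitors, then cleared at 40,000 g. GST or GST fusion protein (10 µg) on glutathione agarose was incubated with lysate (100 µg or ~200 µg) in binding buffer + 0.1% Triton X-100 for 3 h at 4°C. Washes: TEE/1 M NaCl/1% Triton, then binding buffer. Bound protein detected by 10% SDS-PAGE and immunoblot; ≥3 repeats.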
Background: A western blot detects proteins with antibodies after separation by electrophoresis.

Assay [7] deals with GST. Briefly: GST control pull-down from 16HBE14o− lysate, Western blot. In kind it is binding. Conditions: 10 μg GST. The method, boiled down:
as §2

Assay [8] has as its system apical membrane of airway epithelial cells. In kind it is cell-based, human. Conditions: 16HBE14o− cells on transwell filters 7–10 d after confluence, confocal. The method, boiled down: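 Samples were 16HBE14o− filters (7–10 d post-confluence) or primary nasal cultures (air-liquid interface, 40–50 d). Fixation was 4% paraformaldehyde, 5–20 min, room temperature. Blocking used milk/BSA/Triton (16HBE14o−) or 10–20% goat serum (primary). Primary antisera ran 4–12 h: ezrin 1:300, ZO-1 1:200, EBP50 1:500 or 1:200, YAP65 1:300 or 1:200. Primary cultures also got 70 nM FITC-phalloidin. Texas red/FITC secondaries, XZ confocal imaging.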

The test system of assay [9] is SH3 domain of c-Src and c-Yes. Conditions: biochemical assays; ref Sudol 1994; cited from earlier work.
Assay [10] concerns GST-EBP50. Description: blot overlay, GST-EBP50. In kind it is binding, human. The note with it: blot overlay assays (not shown).
Assay [11] has as its system GST-PDZ2. Description: GST-PDZ2 pull-down from 16HBE14o− lysate, Western blot. In kind it is binding, human. The note with it: 10 μg GST-PDZ2, ∼200 μg 16HBE14o− lysate. In short, it runs like this:
(§3)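 GST fusion protein (10 μg) immobilized on glutathione agarose and incubated 3 h at 4°C with ~200 μg 16HBE14o− lysate. Lysate made in RIPA with 250 μM orthovanadate and protease inhibitors, cleared at 40,000 g, and diluted in binding buffer + 0.1% Triton X-100. Beads washed in TEE/1 M NaCl/1% Triton, then in binding buffer/1% Triton. Eluates run on SDS-PAGE and Western blotted; each assay run at least three times.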

Assay [12] has as its system GST-PDZ1. Briefly: GST-PDZ1 pull-down from 16HBE14o− lysate, Western blot. In kind it is binding, human. The note with it: 10 μg GST-PDZ1, ∼200 μg 16HBE14o− lysate. The method, boiled down: as §3

With “GFP-YAP65/−4: GFP fused with YAP65 lacking the last four amino acids”, in assay [1], the “c-Yes distribution in cells stably overexpressing the chimera” value was “a significant amount of c-Yes was redistributed to the lateral cell borders”.

In the case of “YAP65: Yes-associated protein 65; full-length human, in vitro translated, or endogenous”, in assay [2], the “affinity for EBP50” value is listed as “appear to bind EBP50 with high affinity”. Moreover, the “association with GST-PDZ2” value in assay [3] (10 μg, radiolabeled full-length YAP65, 1 M NaCl washes) was “associated with GST-EBP50 and GST-PDZ2 of EBP50”. In addition, the “association with GST-PDZ1” value in assay [4] is “not with GST or GST-PDZ1”. Besides, in assay [5], the “association with GST” value is given as “not with GST or GST-PDZ1”. Also, the “association with GST-EBP50 from lysate” value in assay [6] is recorded as “bound to the GST-EBP50 beads”. For the same substance, the “association with GST from lysate” value in assay [7] is reported as “not to GST beads”. Moreover, the “localization of endogenous protein” value in assay [8] was “preferentially accumulated at the apical membrane”. The “binding to SH3 domain of c-Src and c-Yes” value in assay [9] is “bind the SH3 domain of c-Src and c-Yes, although the affinity for c-Yes was greater”.

Turning to “YAPwt: the COOH-terminal 10 amino acids of YAP65 (Biotin-SGSGLDKESFLTWL)”, the “binding to GST-EBP50 in blot overlay” value in assay [10] is “bound GST-EBP50”. The “preferential binding to PDZ2 versus PDZ1” value in assay [3] (GST fusion proteins of PDZ1 and PDZ2, pull-down (Fig. 5 C), discussion statement) is on record as “preferential binding of YAP65 to PDZ2”.

In the case of “c-Yes: nonreceptor tyrosine kinase of the Src family”, in assay [6], the “association with GST-EBP50 from lysate” value is “easily visualized in the bound fraction of GST-EBP50 and GST-PDZ2 affinity resins”. In addition, in assay [11], the “association with GST-PDZ2 from lysate” value is “easily visualized in the bound fraction of GST-EBP50 and GST-PDZ2 affinity resins”. Also, the “association with GST-PDZ1 from lysate” value in [12] is given as “no c-Yes was found to associate with GST or with GST-PDZ1”. Further, the “association with GST from lysate” value in [7] is recorded as “no c-Yes was found to associate with GST or with GST-PDZ1”.
